What was measured:
Homo sapiens [1] = organism: Homo sapiens; experiment: In vitro inhibition of platelet aggregation induced by DD (PRP incubated for 5 minutes at 37 degree C) at 10e-5 M;No significance; format: functional
How it was run: (§1)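 Human venous blood anticoagulated with 3.8% sodium citrate (1:9). PRP from centrifugation at 800 rpm for 10 min at room temperature. Count adjusted with PPP to […]. Compound in saline with 10% ethylene glycol is added to PRP and incubated at 37 °C before the agonist. Agonists: ADP 2×10^-5 M, AA 0.6 mM, PGH2 2.8 μM, adrenaline 0.6 μM. Born absorbance aggregometry; n = 5.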

Rattus norvegicus [2] = experiment: Antihypertensive activity in spontaneously hypertensive rats (SHR) measured by percentage fall in arterial pressure (AP) at 25 mg/kg administered perorally at 5 h; No significance; format: functional, organism-based; parameters: dose 25 mg/kg; details: Artery
How it was run: (§2)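 Oral dosing at 2.5 mL/kg to unanesthetized male and female Okamoto-strain SHR (8 weeks old, 300–350 g, systolic pressure ≥190 mmHg, heart rate 400–650 beats/min), five per dose. Vehicle was normal saline or saline with 0.2% (carboxymethyl)cellulose and 1.0% Tween 80. AP measured on the tail by mechanical transduction at set times; expressed as percentage fall from control.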

Rattus norvegicus [3] = experiment: Antihypertensive activity in spontaneously hypertensive rats (SHR) measured by percentage fall in arterial pressure (AP) at 5 mg/kg administered perorally at 24 h; No significance; format: functional, organism-based; parameters: dose 5 mg/kg; details: Artery; how it was run: as §2
Rattus norvegicus [4] = experiment: Antihypertensive activity in spontaneously hypertensive rats (SHR) measured by percentage fall in arterial pressure (AP) at 5 mg/kg administered perorally at 5 h; No significance; format: functional, organism-based; parameters: dose 5 mg/kg; details: Artery; how it was run: as §2
Rattus norvegicus [5] = experiment: Antihypertensive activity in spontaneously hypertensive rats (SHR) measured by percentage fall in cardiac rhythm (CR) at 5 mg/kg administered perorally at 24 h; No significance; format: functional, organism-based; parameters: dose 5 mg/kg; details: Heart
How it was run: (§3)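 Conscious SHR (Okamoto strain), 8 weeks old, male and female, 300–350 g, systolic BP ≥190 mmHg, CR 400–650 beats/min. Given ip or po at 2.5 mL/kg in normal saline or saline with 0.2% (carboxymethyl)cellulose and 1.0% Tween 80. Tail AP and CR recorded by mechanical transduction at 1, 3, 5 and 24 h, five animals per dose. Effect expressed as % fall versus control.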

Homo sapiens [6] = organism: Homo sapiens; experiment: In vitro inhibition of platelet aggregation induced by AA (PRP incubated for 60 minutes at 37 degree C) at 10e-5 M;No significance; format: functional; how it was run: as §1
Rattus norvegicus [7] = experiment: Antihypertensive activity in spontaneously hypertensive rats (SHR) measured by percentage fall in arterial pressure (AP) at 1 mg/kg administered intraperitoneally at 24 h; No significance; format: functional, organism-based; parameters: dose 1 mg/kg; details: Artery
How it was run: (§4)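 Unanesthetized Okamoto-strain SHR, male and female, 8 weeks old, 300–350 g, systolic pressure ≥190 mmHg, heart rate 400–650 beats/min; five animals per dose. Given ip at 2.5 mL/kg, dissolved or suspended in normal saline or saline with 0.2% (carboxymethyl)cellulose and 1.0% Tween 80. Tail AP and CR recorded by mechanical transduction at set times; reported as percentage fall from control.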

Rattus norvegicus [8] = experiment: Antihypertensive activity in spontaneously hypertensive rats (SHR) measured by percentage fall in cardiac rhythm (CR) at 25 mg/kg administered intraperitoneally at 1 h;No significance; format: functional, organism-based; parameters: dose 25 mg/kg; details: Heart; how it was run: as §4
Rattus norvegicus [9] = experiment: Antihypertensive activity in spontaneously hypertensive rats (SHR) measured by percentage fall in cardiac rhythm (CR) at 25 mg/kg administered perorally at 5 h; No significance; format: functional, organism-based; parameters: dose 25 mg/kg; details: Heart; how it was run: as §3
Rattus norvegicus [10] = experiment: Antihypertensive activity in spontaneously hypertensive rats (SHR) measured by percentage fall in cardiac rhythm (CR) at 5 mg/kg administered intraperitoneally at 1 h;No significance; format: functional, organism-based; parameters: dose 5 mg/kg; details: Heart; how it was run: as §3
Rattus norvegicus [11] = experiment: Antihypertensive activity in spontaneously hypertensive rats (SHR) measured by percentage fall in cardiac rhythm (CR) at 5 mg/kg administered intraperitoneally at 24 h; No significance; format: functional, organism-based; parameters: dose 5 mg/kg; details: Heart; how it was run: as §3
Rattus norvegicus [12] = experiment: Antihypertensive activity in spontaneously hypertensive rats (SHR) measured by percentage fall in arterial pressure (AP) at 25 mg/kg administered perorally at 24 h; No significance; format: functional, organism-based; parameters: dose 25 mg/kg; details: Artery; how it was run: as §2
Rattus norvegicus [13] = experiment: Antihypertensive activity in spontaneously hypertensive rats (SHR) measured by percentage fall in cardiac rhythm (CR) at 25 mg/kg administered perorally at 3 h;No significance; format: functional, organism-based; parameters: dose 25 mg/kg; details: Heart; how it was run: as §3
Rattus norvegicus [14] = experiment: Antihypertensive activity in spontaneously hypertensive rats (SHR) measured by percentage fall in cardiac rhythm (CR) at 5 mg/kg administered intraperitoneally at 3 h;No significance; format: functional, organism-based; parameters: dose 5 mg/kg; details: Heart; how it was run: as §3
Rattus norvegicus [15] = experiment: Antihypertensive activity in spontaneously hypertensive rats (SHR) measured by percentage fall in cardiac rhythm (CR) at 5 mg/kg administered perorally at 3 h;No significance; format: functional, organism-based; parameters: dose 5 mg/kg; details: Heart; how it was run: as §3
Rattus norvegicus [16] = experiment: Antihypertensive activity in spontaneously hypertensive rats (SHR) measured by percentage fall in cardiac rhythm (CR) at 25 mg/kg administered intraperitoneally at 24 h;No significance; format: functional, organism-based; parameters: dose 25 mg/kg; details: Heart; how it was run: as §4
Rattus norvegicus [17] = experiment: Antihypertensive activity in spontaneously hypertensive rats (SHR) measured by percentage fall in arterial pressure (AP) at 1 mg/kg administered intraperitoneally at 5 h; No significance; format: functional, organism-based; parameters: dose 1 mg/kg; details: Artery; how it was run: as §4
Rattus norvegicus [18] = experiment: Antihypertensive activity in spontaneously hypertensive rats (SHR) measured by percentage fall in cardiac rhythm (CR) at 25 mg/kg administered perorally at 24 h; No significance; format: functional, organism-based; parameters: dose 25 mg/kg; details: Heart; how it was run: as §3
Rattus norvegicus [19] = experiment: Antihypertensive activity in spontaneously hypertensive rats (SHR) measured by percentage fall in cardiac rhythm (CR) at 5 mg/kg administered perorally at 5 h; No significance; format: functional, organism-based; parameters: dose 5 mg/kg; details: Heart; how it was run: as §3
Rattus norvegicus [20] = experiment: Percent fall in systolic blood pressure, directly measured on carotid (iv on the jugular vein) of spontaneously hypertensive rats at 1 mg/kg after 180 minutes; No significance; format: functional, organism-based; parameters: dose 1 mg/kg; details: Artery
How it was run: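 Anesthetized (sodium pentobarbital, 70 mg/kg) male and female Okamoto SHR, 8 weeks old, 300–350 g. Given iv into the jugular vein in normal saline. Arterial pressure and cardiac rhythm are recorded directly from the carotid by polygraph at set times after dosing. Each is expressed as percent change from the pre-dose control value.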

CCOc1ccc2[nH]c3c(NN)nncc3c2c1
inactive: inhibition (Homo sapiens [1]) No significant values | Decrease in AP (Rattus norvegicus [2]) No significant values | Decrease in AP (Rattus norvegicus [3]) No significant values | Decrease in AP (Rattus norvegicus [4]) No significant values | Decrease in CR (Rattus norvegicus [5]) No significant values | inhibition (Homo sapiens [6]) No significant values | Decrease in AP (Rattus norvegicus [7]) No significant values | Decrease in CR (Rattus norvegicus [8]) No significant values | Decrease in CR (Rattus norvegicus [9]) No significant values | Decrease in CR (Rattus norvegicus [10]) No significant values | Decrease in CR (Rattus norvegicus [11]) No significant values | Decrease in blood pressure (Rattus norvegicus [12]) No significant values | Decrease in blood pressure (Rattus norvegicus [13]) No significant values | Decrease in blood pressure (Rattus norvegicus [14]) No significant values | Decrease in blood pressure (Rattus norvegicus [15]) No significant values | Decrease in CR (Rattus norvegicus [16]) No significant values | Decrease in AP (Rattus norvegicus [17]) No significant values | Decrease in AP (Rattus norvegicus [18]) No significant values | Decrease in AP (Rattus norvegicus [19]) No significant values | Decrease in AP (Rattus norvegicus [20]) No significant values

Source: ChEMBL document CHEMBL1123757, “Selective thromboxane synthetase inhibitors and antihypertensive agents. New derivatives of 4-hydrazino-5H-pyridazino[4,5-b]indole, 4-hydrazinopyridazino[4,5-a]indole, and related compounds” (J Med Chem, 1987)
